Our source for the inhibition values is PubChem BioAssay AID504491 (The Scripps Research Institute Molecular Screening Center, 2011).

Common to all, as to assay: serine hydrolase selectivity versus PAFAH2 – cell lysate, gel-based fluorescence ABPP, carbamate vs triazole urea, selectivity assay, late-stage follow-up (AID 504491)
One experiment deals with APEH. The note with it: BW5147 mouse T-cell proteome, gel ABPP FP-Rh, 30 min, at 20 µM, stronger effect = higher value. The method, boiled down:
(§1)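 Assay system: mouse BW5147 T-cell soluble lysate; quantity: proteome at 1 mg/mL protein; medium: Dulbecco's phosphate-buffered saline; dosing: single dose of test compound at 20 µM; timing: 30 min compound, 30 min probe, 25 °C; technique: SDS-PAGE separation with in-gel fluorescence scanning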

A further experiment has as its system LYPLA1. The note with it: BW5147 mouse T-cell proteome, gel ABPP FP-Rh, 30 min, at 20 µM, stronger effect = higher value. The method, boiled down: as §1
The next experiment concerns ESD. The following applies: BW5147 mouse T-cell proteome, gel ABPP FP-Rh, 30 min, at 20 µM, stronger effect = higher value. The method, boiled down:
as §1

A further experiment concerns LYPLA2. The note with it: BW5147 mouse T-cell proteome, gel ABPP FP-Rh, 30 min, at 20 µM, stronger effect = higher value. A digest of the protocol:
as §1

Another experiment has as its system ABHD11. The note with it: BW5147 mouse T-cell proteome, gel ABPP FP-Rh, 30 min, at 20 µM, stronger effect = higher value. A digest of the protocol: as §1
Experiment [1] deals with Platelet-activating factor acetylhydrolase 2, cytoplasmic (Mus musculus) (UniProt Q8VDG7). The note with it: BW5147 mouse T-cell proteome, gel ABPP FP-Rh, 30 min; PAFAH2; at 20 µM; stronger effect = higher value. A digest of the protocol:
as §1

Active and inactive are the calls of the source.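 The calls were made as follows: active = inhibition of the target enzyme PAFAH2 of at least 50%, whatever the off-target enzymes show; inactive = PAFAH2 inhibition under 50%.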

Chain of Platelet-activating factor acetylhydrolase 2, cytoplasmic (Mus musculus) (Q8VDG7 whole entry, looked up): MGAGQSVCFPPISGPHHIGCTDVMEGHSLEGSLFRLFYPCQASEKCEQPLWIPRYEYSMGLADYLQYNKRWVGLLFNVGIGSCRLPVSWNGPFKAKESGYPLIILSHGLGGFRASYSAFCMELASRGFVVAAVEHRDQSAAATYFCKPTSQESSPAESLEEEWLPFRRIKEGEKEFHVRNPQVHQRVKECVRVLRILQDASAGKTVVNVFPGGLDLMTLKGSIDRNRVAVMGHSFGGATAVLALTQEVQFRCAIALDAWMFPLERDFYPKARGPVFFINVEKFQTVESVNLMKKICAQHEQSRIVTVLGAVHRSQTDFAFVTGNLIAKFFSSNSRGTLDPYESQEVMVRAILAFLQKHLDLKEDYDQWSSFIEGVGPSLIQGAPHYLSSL

Consider `O=C(Oc1ccc([N+](=O)[O-])cc1)N1CCCCC1`, for which the inhibition with APEH is 0% (inactive); with LYPLA1 it was 0% (inactive); in the experiment with ESD, 0% (inactive); with LYPLA2 it was 0% (inactive); with ABHD11, 100%; in experiment [1], 0% (inactive).
On to `O=C(N1CCCCC1)n1ccnn1`, for which the inhibition (in the experiment with APEH; with LYPLA1; in the experiment with ESD; in the experiment with LYPLA2; in the experiment on ABHD11; in experiment [1]) was 100% throughout.
